Experimental data: ChEMBL document CHEMBL1156948, “Statistical molecular design of a focused salicylidene acylhydrazide library and multivariate QSAR of inhibition of type III secretion in the Gram-negative bacterium Yersinia” (Bioorg Med Chem, 2010)
The source made the active and inactive calls. How the calls were made is not given here.

Assays:
Escherichia coli [1] = assay: Antibacterial activity against Escherichia coli DH5[alpha] at 50 uM after 23 hrs by broth dilution assay; assay type: functional, organism-based
Procedure, shortened: (§1)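 Overnight LB culture of E. coli DH5α grown at 37 °C, diluted to OD600 0.1 in LB with 2.5 mM CaCl2; compound added from DMSO stock to final 50 or 100 µM. Incubated at 37 °C with absorbance at 595 nm followed over 23 h.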

[2] = test system: Yersinia pseudotuberculosis YPIII; assay: Inhibition of T3S in Yersinia pseudotuberculosis YPIII expressing yopE-luxAB at 25 uM after 3 hrs by luciferase reporter gene assay
Procedure, shortened: (§2)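 Strain YPIII pIB102 (yopE-luxAB) grown overnight at room temperature in BHI with 5 mM EGTA and 20 mM MgCl2 (calcium depletion), adjusted to OD600 0.088–0.095. Compound added from DMSO at 1.56–200 µM final (eight concentrations). Shaken 1 h at room temperature, then 2 h at 37 °C. Decanal added and light emission read immediately. Triplicates, repeated at least three times.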

Escherichia coli [3] = assay: Antibacterial activity against Escherichia coli DH5[alpha] at 100 uM after 23 hrs by broth dilution assay; assay type: functional, organism-based; procedure, shortened: as §1
[4] = test system: Yersinia pseudotuberculosis; assay: Antibacterial activity against Yersinia pseudotuberculosis expressing pIB102 at 50 uM after 23 hrs by broth dilution assay; assay type: functional, organism-based
Procedure, shortened: (§3)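 Wild-type pIB102 grown overnight in LB at room temperature, diluted to OD600 = 0.1 in LB with 2.5 mM CaCl2. Compound added from DMSO stock to final 50 and 100 µM. Incubated at 37 °C with absorbance at 595 nm read over 23 h.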

[5] = test system: Yersinia pseudotuberculosis YPIII; assay: Inhibition of T3S in Yersinia pseudotuberculosis YPIII expressing yopE-luxAB at 6.25 uM after 3 hrs by luciferase reporter gene assay; procedure, shortened: as §2
[6] = test system: Yersinia pseudotuberculosis YPIII; assay: Inhibition of T3S in Yersinia pseudotuberculosis YPIII expressing yopE-luxAB at 50 uM after 3 hrs by luciferase reporter gene assay; procedure, shortened: as §2
[7] = test system: Yersinia pseudotuberculosis YPIII; assay: Inhibition of T3S in Yersinia pseudotuberculosis YPIII expressing yopE-luxAB at 12.5 uM after 3 hrs by luciferase reporter gene assay; procedure, shortened: as §2
[8] = test system: Yersinia pseudotuberculosis; assay: Antibacterial activity against Yersinia pseudotuberculosis expressing pIB102 at 100 uM after 23 hrs by broth dilution assay; assay type: functional, organism-based; procedure, shortened: as §3
[9] = test system: Yersinia pseudotuberculosis YPIII; assay: Inhibition of T3S in Yersinia pseudotuberculosis YPIII expressing yopE-luxAB at 100 uM after 3 hrs by luciferase reporter gene assay; procedure, shortened: as §2
[10] = test system: Yersinia pseudotuberculosis YPIII; assay: Inhibition of T3S in Yersinia pseudotuberculosis YPIII expressing yopE-luxAB at 3.13 uM after 3 hrs by luciferase reporter gene assay; procedure, shortened: as §2
[11] = test system: Yersinia pseudotuberculosis YPIII; assay: Inhibition of T3S in Yersinia pseudotuberculosis YPIII expressing yopE-luxAB at 1.56 uM after 3 hrs by luciferase reporter gene assay; procedure, shortened: as §2
[12] = test system: Yersinia pseudotuberculosis YPIII; assay: Inhibition of T3S in Yersinia pseudotuberculosis YPIII expressing yopE-luxAB at 200 uM after 3 hrs by luciferase reporter gene assay; procedure, shortened: as §2

COc1ccc(Br)c(/C=N/NC(=O)CC#N)c1O
Activity (Escherichia coli [1]): inactive
inhibition [2]: 20%
Activity (Escherichia coli [3]): inactive
Activity [4]: inactive
inhibition [5]: 17%
inhibition [6]: 25%
inhibition [7]: 18%
Activity [8]: inactive
inhibition [9]: 57%
inhibition [10]: 12%
inhibition [11]: -9%
inhibition [12]: 59%

COc1ccc(Br)c(C(=O)N/N=C/c2cc([N+](=O)[O-])cc([N+](=O)[O-])c2O)c1
Activity (Escherichia coli [1]): inactive
inhibition [2]: 23%
Activity (Escherichia coli [3]): inactive
Activity [4]: inactive
inhibition [5]: 13%
inhibition [6]: 30%
inhibition [7]: 12%
Activity [8]: inactive
inhibition [9]: 30%
inhibition [10]: 0%
inhibition [11]: -7%
inhibition [12]: 25%

COc1cc(Br)cc(/C=N/NC(=O)CCc2ccc(O)cc2)c1O
Activity (Escherichia coli [1]): inactive
inhibition [2]: 18%
Activity (Escherichia coli [3]): inactive
Activity [4]: inactive
inhibition [5]: 9%
inhibition [6]: 23%
inhibition [7]: 11%
Activity [8]: inactive
inhibition [9]: 36%
inhibition [10]: 3%
inhibition [11]: -10%
inhibition [12]: 52%

COc1cccc(C(=O)N/N=C/c2cc(OC)cc(OC)c2O)c1
Activity (Escherichia coli [1]): inactive
inhibition [2]: 20%
Activity (Escherichia coli [3]): inactive
Activity [4]: inactive
inhibition [5]: 9%
inhibition [6]: 43%
inhibition [7]: 13%
Activity [8]: inactive
inhibition [9]: 63%
inhibition [10]: 4%
inhibition [11]: -7%
inhibition [12]: 76%

COc1cc([N+](=O)[O-])cc(/C=N/NC(=O)CC#N)c1O
Activity (Escherichia coli [1]): inactive
inhibition [2]: 27%
Activity (Escherichia coli [3]): inactive
Activity [4]: inactive
inhibition [5]: 14%
inhibition [6]: 39%
inhibition [7]: 24%
Activity [8]: inactive
inhibition [9]: 39%
inhibition [10]: 4%
inhibition [11]: -4%
inhibition [12]: 43%

O=C(CC12CC3CC(CC(C3)C1)C2)N/N=C/c1ccc(Cl)cc1O
Activity (Escherichia coli [1]): inactive
inhibition [2]: 25%
Activity (Escherichia coli [3]): inactive
Activity [4]: inactive
inhibition [5]: 18%
inhibition [6]: 32%
inhibition [7]: 19%
Activity [8]: inactive
inhibition [9]: 26%
inhibition [10]: 7%
inhibition [11]: 0%
inhibition [12]: 29%

CCN(CC)c1ccc(/C=N/NC(=O)c2cc(Cl)cc(Cl)c2)c(O)c1
Activity (Escherichia coli [1]): inactive
inhibition [2]: 34%
Activity (Escherichia coli [3]): inactive
Activity [4]: inactive
inhibition [5]: 22%
inhibition [6]: 43%
inhibition [7]: 29%
Activity [8]: inactive
inhibition [9]: 46%
inhibition [10]: 19%
inhibition [11]: -6%
inhibition [12]: 46%

O=C(N/N=C/c1cc(F)cc(Cl)c1O)c1cc(Cl)cc(Cl)c1
Activity (Escherichia coli [1]): inactive
inhibition [2]: 11%
Activity (Escherichia coli [3]): inactive
Activity [4]: inactive
inhibition [5]: 12%
inhibition [6]: 19%
inhibition [7]: 10%
Activity [8]: inactive
inhibition [9]: 24%
inhibition [10]: 4%
inhibition [11]: -10%
inhibition [12]: 13%

O=C(N/N=C/c1c(O)cc(O)cc1O)c1sc2ccccc2c1Cl
Activity (Escherichia coli [1]): inactive
inhibition [2]: 44%
Activity (Escherichia coli [3]): inactive
Activity [4]: inactive
inhibition [5]: 21%
inhibition [6]: 70%
inhibition [7]: 33%
Activity [8]: inactive
inhibition [9]: 79%
inhibition [10]: 10%
inhibition [11]: 2%
inhibition [12]: 87%
